# Screening results (PubChem)
# S1P3 agonist = activates the human S1P3 receptor; S1P3 NFAT-BLA reporter cells, agonism, FRET ratio; relative to 1 µM S1P, basal subtracted; activation, % at 4.5 µM; 0.1% of 60,000 active;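 active = activation above the screen-wide mean plus 3 SD, cut at about 4.5% in these data, passing the limit was not always enough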
#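 Assay system: CHO cells stably expressing human S1P3, Gα16 and NFAT-β-lactamase reporter. Timing: overnight plating, 4 h compound 37 °C, 2 h substrate RT. Signal: β-lactamase FRET emission ratio 460/535 nm. Measure: percent activation versus median 1 µM S1P response, basal-subtracted, per plate. Repeats: primary screen single test, confirmation screen in triplicate.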
# 5HT1E antag = blocks the human 5-HT1E serotonin receptor; AID 571; inhibition, % at 6 µM; CHO 5-HT1E Ga15 NFAT-bla reporter, FRET, antagonist; P28566; 0.99% of 65,000 active;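 active = inhibition above a set limit, the mean inhibition across every tested compound plus 3 SD, cut at about 29% in these data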;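 also: signal is the 460 over 535 nm emission ratio of beta-lactamase substrate; 0% = agonist plus DMSO wells and 100% = wells without agonist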
# 5HT1a ag = activates the human 5-HT1a serotonin receptor | CHO 5-HT1a Ga15 NFAT-bla reporter, FRET ratio; 0% basal, 100% maximal reference agonist | activation, % at 10 µM | 0.56% of 65,000 active | AID 567;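 active = activation above the screen-wide mean activation plus 3 SD, cut at about 19% in these data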;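 also: 0% = DMSO wells and 100% = 5-CT at EC100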
# Target sequence (P08908 whole entry, looked up): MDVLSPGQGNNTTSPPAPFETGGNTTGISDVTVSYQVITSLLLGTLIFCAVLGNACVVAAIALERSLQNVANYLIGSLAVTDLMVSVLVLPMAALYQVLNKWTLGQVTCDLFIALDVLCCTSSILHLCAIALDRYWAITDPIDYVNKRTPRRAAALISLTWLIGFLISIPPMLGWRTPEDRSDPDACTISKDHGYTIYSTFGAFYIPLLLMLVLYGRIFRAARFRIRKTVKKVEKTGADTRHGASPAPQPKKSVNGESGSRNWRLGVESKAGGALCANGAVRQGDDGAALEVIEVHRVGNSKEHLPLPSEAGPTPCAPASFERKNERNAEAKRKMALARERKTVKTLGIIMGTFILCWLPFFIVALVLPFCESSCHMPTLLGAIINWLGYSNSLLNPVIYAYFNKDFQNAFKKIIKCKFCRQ
# 5HT1a antag = antagonists of human 5-HT1a serotonin receptor | AID 612 | CHO 5-HT1a Ga15 NFAT-bla reporter, antagonist mode | inhibition, % at 10 µM | 0.68% of 62,000 active;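 active = inhibition above the mean of all tested compounds plus 3 SD, cut at about 43% in these data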;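 also: receptor stimulated by 5-CT agonist at 100 nM near EC80; beta-lactamase reporter measured by ratiometric fluorescence of a cleavable substrate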
# S1P1 ag pot = agonists and agonism potentiators of human S1P1 receptor | 0.57% of 56,000 active | S1P1 CRE-bla cells, forskolin, beta-lactamase FRET, potentiator mode; S1P1 agonist co-added at EC20, 2 nM; 100% = saturating reference agonist, 0% = basal | activation, % at 9.5 µM | AID 449 | P21453;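 active = activation above a cutoff set at the mean activation of all tested compounds plus 3 SD, cut at about 54% in these data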;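 also: forskolin at 4 µM as EC80 and the EC20 agonist is SEW2871; 100% = SEW2871 at its EC100 plus forskolin at EC80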
# 5HT1E ag = activates the human 5-HT1E serotonin receptor; P28566; CHO 5-HT1E Ga15 NFAT-bla reporter, FRET; 0% DMSO wells, 100% control agonist wells; activation, % at 6 µM; 0.69% of 65,000 active; AID 574;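 active = activation above a set limit, the screen-wide mean activation plus 3 SD, cut at about 8.5% in these data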;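 also: 100% = positive control agonist at 1 µM giving full maximal response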
# The depositor's hits bear a star; · = no result shown. Rows were chosen to be rich in hits. Some 3% of all compounds tested hit in one or more screens of this group.
SMILES,S1P3 agonist,5HT1E antag,5HT1a ag,5HT1a antag,S1P1 ag pot,5HT1E ag
O=C(CCN1C(=O)c2ccccc2C1=O)N1CCCCCC1,-1,-3,-1,-12,0,0
COc1cc(OC)c(NC(=O)CCc2nc(-c3cccs3)no2)cc1Cl,·,-3,-3,8,·,-3
O=C(CCN1CCN(c2ccccn2)CC1)Nc1ccc(F)cc1,0,-8,29*,18,-36,0
COCCCn1c(SCC(=O)N2CCc3ccccc32)nnc1-c1ccoc1C,-2,1,-3,13,-1,0
CC1CCN(S(=O)(=O)c2ccc(Cl)cc2)CC1,-2,9,1,-1,-6,-1
CCN(CC)c1ccc2cc(NC(=O)CCC(=O)O)c(=O)oc2c1,-2,55*,-3,40,58*,0
COc1ccccc1NC(=O)CN(c1ccc(C)cc1)S(=O)(=O)c1c(C)n[nH]c1C,0,14,-2,63*,18,-1
CCOC(=O)c1c(C)c(C(=O)NCc2cccnc2)c(C)n1CC,-1,10,-3,6,8,-1
CC1CCCCC12NC(=O)N(CC(=O)c1ccc[nH]1)C2=O (configuration not stated),0,-4,-2,-2,7,0
CCOc1ccc(C(=O)Nc2ccc(Cl)cn2)cc1Cl,-1,-1,0,10,73*,1
O=C(CSc1nc2ccccc2o1)NCc1n[nH]c(=O)c2ccccc12,-1,-12,0,-1,-1,2
CCN1C=C(C(=O)OC)C(c2cccc(C)c2)C(C(=O)OC)=C1,·,-5,20*,-19,·,6
O=C(Nc1ccc(N2CCOCC2)c(Cl)c1)c1cccnc1,0,6,-3,8,-3,-1
Cc1ccc(CNC(=O)C2c3ccccc3C(=O)N3CCc4ccccc4C23)o1 (configuration not stated),0,7,-3,21,24,-1
CC(C)n1nnnc1SCC(=O)N1CCOCC1,0,3,1,10,7,0
COC1(c2cc(-c3ccccc3)nc(N)n2)CCCCC1,0,-9,-1,-6,-38,1
CC(=O)Nc1cccc(-c2nc3ccc(NC(C)=O)cc3[nH]2)c1,0,-5,-1,0,-3,0
Cc1ccc(Nc2nc(N)nc(CN3CCN(C)CC3)n2)cc1C,0,5,1,1,-21,0
Clc1ccc(OCc2nnc(SCc3nc4ccccc4[nH]3)n2Cc2ccco2)cc1,-1,3,-1,1,61*,1
Cc1cc(NC(=O)COC(=O)c2ccc(S(=O)(=O)N3CCCc4ccccc43)cc2)no1,-1,32*,-4,11,-7,-1
CCOC(=O)c1[nH]c(C)c(C(=O)Nc2ccccc2C)c1C,-1,23,1,17,28,0
O=C(CCNS(=O)(=O)c1ccc(Cl)cc1)N1CCC2(O)CCCCC2C1 (configuration not stated),0,11,0,-11,-7,0
COc1ccccc1-n1nnnc1SCc1cc2c(cc1Br)OCO2,-1,29*,-2,27,59,0
COc1cc(C)c(Cl)cc1S(=O)(=O)NCC1CCCO1 (configuration not stated),-1,-9,3,1,-9,0
CCCCC(c1nnnn1CC1CCCO1)N1CCN(c2nc3ccccc3s2)CC1 (configuration not stated),-1,20,-2,26,38,10*
SMILES,S1P3 agonist,5HT1E antag,5HT1a ag,5HT1a antag,S1P1 ag pot,5HT1E ag
N#Cc1c(NC(=O)CCC(=O)O)sc2c1CCCC2,-2,-6,-1,·,-4,0
O=C(Nc1nc(-c2ccccn2)cs1)c1ccc(Cl)s1,-2,44*,-2,28,50,1
CC1CN(c2nnnn2-c2ccccc2)CC(C)O1 (configuration not stated),-1,-7,-1,-6,-20,54*
CCCCn1c(=N)n(CC(O)COc2ccc(C)cc2)c2ccccc21 (configuration not stated),-2,-3,-3,53*,14,0
CCN1CCCC1CNC(=O)c1cc(NC(C)=O)c(N(C)C)cc1OC (configuration not stated),1,-4,-3,-6,-21,0
Cc1ccc(C2C=C(c3ccc4c(c3)OCO4)Nc3ncnn32)cc1 (configuration not stated),1,7,-3,10,-36,0
COc1ccccc1N1CCN(CCCC(=O)c2ccc(F)cc2)CC1,-2,11,4,93*,-10,3
COc1ccc(C2C(C(=O)NCCN3CCOCC3)c3ccccc3C(=O)N2C)cc1OC (configuration not stated),·,-14,1,-6,·,1
CCC1CCCCN1C(=O)Cn1c(C(=O)OC)cc2ccsc21 (configuration not stated),-1,12,-1,25,7,-1
CCCOc1ccccc1Cn1c(=O)oc2ccc(C)cc21,·,14,-2,44*,·,-1
CSc1ccc(C2C(C#N)=C(N)N(c3ccccc3)C3=C2C(=O)CCC3)cc1 (configuration not stated),·,11,0,43*,·,0
COC1=C(OC)c2ccccc2C(C(=O)O)N/C1=C(/C)Nc1ccncc1 (configuration not stated),·,-1,0,-7,·,0
Cc1onc(-c2c(Cl)cccc2Cl)c1C(=O)N1CCc2ccccc21,7.4*,11,-4,-11,-12,0
Cn1c(C(=O)NCCCN2CCN(c3ccc(F)cc3)CC2)cc2c(=O)n(C)c3ccccc3c21,-1,2,14,65*,-10,1
CCn1cc(C(=O)N2CC(C)CC(C)C2)c(=O)c2cc(S(=O)(=O)N3CCOCC3)ccc21 (configuration not stated),0,4,-2,-5,-15,-1
CC(=O)OCC(=O)c1ccc2ccn(C(C)=O)c2c1,0,-5,-2,2,9,0
CCOCCCn1c(=S)[nH]c2cc(C(=O)NCCOC)ccc2c1=O,·,1,1,2,·,16*
Cc1ccc2nc3c(cc(C#N)c(=O)n3-c3nccs3)c(=O)n2c1,12*,-31,59*,-88,-110,13*
c1ccc(CCNc2c3c(nc4ncnn24)CCC3)cc1,-2,3,1,3,18,0
Cc1nn(C)c(C)c1NS(=O)(=O)c1ccccc1,0,6,-1,-10,-24,0
